# Experimental data gathered from unrelated publications.
# Protocols differ between the studies behind these lines.
# Organism: Escherichia coli
# Effect on: microbial growth
Compound,technique,cells,strain,time,setting,MIC
CO[C@H]1O[C@H](COC(c2ccccc2)(c2ccccc2)c2ccccc2)[C@@H](OC(=O)c2ccc(C(C)(C)C)cc2)[C@H](OC(=O)c2ccc(C(C)(C)C)cc2)[C@H]1OC(=O)c1ccc(C(C)(C)C)cc1,broth dilution,,,,,1 µg/mL
N=C(N)c1ccc(OCCC(CCOc2ccc(C(=N)N)cc2)c2ccccc2)cc1 (stereo not drawn),broth dilution,,W3110,,,200 µg/mL
CCCCCCCCCC(=O)Oc1c(C)c(O)c(C(=O)/C=C/c2ccccc2)c(OC)c1C,broth dilution,,ATCC25922,,,5000 µg/mL
CCCCCCC/C=C/C(=O)N1C(=O)/C(=C(\O)CCCC)C(=O)C1CC(C)C (stereo not drawn),,K12,K12,,,> 200 µg/mL
N=C(N)c1cccc(OCc2ccc(COc3cccc(C(=N)N)c3)cc2)c1,broth dilution,,BW25113,,,> 200 µg/mL
O=C(CCCCCC[P+](c1ccccc1)(c1ccccc1)c1ccccc1)Nc1ccc(O)c(O)c1.[Br-],broth dilution,,ATCC25922,18 h,,> 32 µg/mL
CSc1ccc(-c2nc3ccccc3[nH]2)cc1,broth dilution,,ATCC25922,,,64 µg/mL
CC1(C)S[C@@H]2[C@H](NC(=O)[C@H](N)c3ccccc3)C(=O)N2[C@H]1C(=O)O,broth dilution,,ATCC25922,16 h,,0.3 µg/mL
CC(C)Oc1c(NC(=O)c2ccc(NC(=O)[C@H](CC(N)=O)NC(=O)c3ccc(NC(=O)c4cccc(N)c4)cc3)cc2)ccc(C(=O)Nc2ccc(C(=O)O)cc2)c1O,,,DSM1116,,,32 µg/mL
O=[N+]([O-])c1ccc(O)c2ncccc12,broth dilution,,ATCC25922,,,2 µg/mL
CC(C)Oc1c(NC(=O)c2ccc(NC(=O)[C@H](CC(N)=O)NC(=O)c3ccc(NC(=O)c4ccc(NC(N)=O)cc4)cc3)cc2)ccc(C(=O)Nc2ccc(C(=O)O)cc2)c1O,,,DSM1116,,,0.5 µg/mL
CN(C)c1ccc(-c2nc3ccccc3[nH]2)cc1,broth dilution,,ATCC25922,,,64 µg/mL
CNc1cccc2cc(C(=O)Nc3ccc(C(=O)O)cc3)c(=O)[nH]c12,broth dilution,,ATCC25922,,,64 µg/mL
O=c1[nH]cc(F)c(=O)[nH]1,broth dilution,,,24 h,,> 32 µg/mL
O=[N+]([O-])c1ccc(-c2nc3cc(Cl)ccc3[nH]2)o1,broth dilution,,ATTC25922,,,8 µg/mL
Brc1ccc(NCc2ccc(Oc3ccccn3)cc2)cc1,,,,,,> 25 µg/mL
COc1ccc(-c2nc3ccccc3[nH]2)cc1O,broth dilution,,ATCC25922,,,256 µg/mL
N=C(N)c1ccc(OCc2cc(COc3ccc(C(=N)N)cc3)cc(-c3ccccc3)c2)cc1,broth dilution,,W3110,,,100 µg/mL
CC(C)Oc1c(NC(=O)c2ccc(NC(=O)[C@H](CC(N)=O)NC(=O)c3ccc(NC(=O)c4ccc(C#N)cc4)cc3)cc2)ccc(C(=O)Nc2ccc(C(=O)O)cc2)c1O,,,DSM1116,,,0.5 µg/mL
C[C@H](CCC(=O)NCCCNCCCCNCCCN)[C@H]1CC[C@H]2[C@@H]3[C@H](O)C[C@@H]4C[C@H](O)CC[C@]4(C)[C@H]3C[C@H](O)[C@]12C,broth dilution,,MG1655,20 h,,> 256 µg/mL
Cc1cc(=O)[nH]n1C(=O)c1ccc(-n2c(C)ccc2C)cc1,broth dilution,,ATCC10536,18 h,,250 µg/mL
Cn1c(SCc2ccc(Cl)cc2)nnc1-c1cncc(C#Cc2ccccc2)c1,,,,,,≥ 20 µg/mL
C=CCOc1c(C)c(O)c(C(=O)/C=C/c2ccccc2)c(OC)c1C,broth dilution,,ATCC25922,,,5000 µg/mL
c1ccc(NCc2ccc(Oc3ccccn3)cc2)cc1,,,,,,> 25 µg/mL
COc1cccc(-c2nc3ccccc3[nH]2)c1,broth dilution,,ATCC25922,,,256 µg/mL
Cc1c(CN(C)C(=O)/C=C/c2cnc3c(c2)CC(CCN)C(=O)N3)oc2ccccc12.Cl (stereo not drawn),broth dilution,,MG1655,,clinical isolate,8 µg/mL
CC(C)Oc1c(NC(=O)c2ccc(NC(=O)[C@H](CC(N)=O)NC(=O)c3ccc(NC(=O)CCc4ccc(C#N)cc4)cc3)cc2)ccc(C(=O)Nc2ccc(C(=O)O)cc2)c1O,,,DSM1116,,,0.125 µg/mL
O=C(O)c1cn(C2CC2)c2cc(N3CCNCC3)c(F)cc2c1=O,broth dilution,,ATCC10536,18 h,,≤ 1 µg/mL
Clc1ccc(-c2nc3ccccc3n2Cc2ccccc2)cc1Cl,broth dilution,,ATCC25922,,,64 µg/mL
CCCCCCC/C=C/C(=O)N1C(=O)/C(=C(\O)c2ccc(OCOCCOC)cc2)C(=O)C1CC(C)C (stereo not drawn),,K12,K12,,,> 200 µg/mL
Cc1ccc(C)n1-c1ccc(-c2nnc(-c3cccc([N+](=O)[O-])c3)[nH]2)cc1,broth dilution,,ATCC10536,18 h,,250 µg/mL
CCCCCCC/C=C/C(=O)N1C(=O)/C(=C(\O)c2ccncc2)C(=O)C1CC(C)C (stereo not drawn),,K12,K12,,,> 200 µg/mL
N=C(N)c1ccc(OCc2ccc(-c3ccccc3)cc2COc2ccc(C(=N)N)cc2)cc1,broth dilution,,ATCC25922,,,200 µg/mL
O=C(CCCCCCCCCC[P+](c1ccccc1)(c1ccccc1)c1ccccc1)Nc1ccc(O)c(O)c1.[Br-],broth dilution,,ATCC25922,18 h,,> 32 µg/mL
CN(C)[C@@H]1C(O)=C(C(N)=O)C(=O)[C@@]2(O)C(O)=C3C(=O)c4c(O)cccc4[C@@](C)(O)[C@H]3C[C@@H]12,,,ATCC25922,,,4 µg/mL
CC1=NN(CNC(=O)c2ccccc2)C(=O)C1=NNn1c(-c2ccccc2)nc2ccccc2c1=O,broth dilution,,,24 h,,51.9 µM
Cc1ccc2nc(-c3c(F)cccc3Cl)[nH]c2c1,broth dilution,,ATCC25922,,,128 µg/mL
N=C(N)c1ccc(OCCCCCOc2ccc(C(=N)N)cc2)cc1,broth dilution,,W3110,,,> 200 µg/mL
C/C(=C\c1ccc(C#N)cc1)C(=O)Nc1ccc(C(=O)N[C@@H](CC(N)=O)C(=O)Nc2ccc(C(=O)Nc3ccc(C(=O)Nc4ccc(C(=O)O)cc4)c(O)c3OCC(C)C)cc2)cc1,,,DSM1116,,,0.5 µg/mL
Cc1cccc(NCc2ccc(Oc3ccccn3)cc2)c1,,,,,,> 50 µg/mL
Cc1ccc2nc(-c3ccc([N+](=O)[O-])cc3)n(Cc3ccc(Cl)cc3)c2c1,broth dilution,,ATCC25922,,,64 µg/mL
CCCCCCCCCCCC(=O)Oc1c(C)c(O)c(C(=O)/C=C/c2ccccc2)c(OC)c1C,broth dilution,,ATCC25922,,,5000 µg/mL
CC1=NN(CNc2ccc(C(=O)O)cc2)C(=O)C1=NNn1c(-c2ccccc2)nc2ccccc2c1=O,broth dilution,,,24 h,,50.5 µM
N=C(N)c1ccc(OCc2cc(Br)cc(COc3ccc(C(=N)N)cc3)c2)cc1,broth dilution,,W3110,,,100 µg/mL
O=C1NN=C(N=Cc2ccc(O)cc2O)C1=NNn1c(-c2ccccc2)nc2ccccc2c1=O,broth dilution,,,24 h,,53.5 µM
CC(C)Oc1c(NC(=O)c2ccc(NC(=O)[C@H](CC(N)=O)NC(=O)c3ccc(NC(=O)c4ccc(F)cc4)cc3)cc2)ccc(C(=O)Nc2ccc(C(=O)O)cc2)c1O,,,DSM1116,,,0.5 µg/mL
C=CCn1c(-c2ccc(OC)c(OC)c2)nc2ccccc21,broth dilution,,ATCC25922,,,128 µg/mL
N=C(N)c1cccc(OCCCCCOc2cccc(C(=N)N)c2)c1,,,BW25113,,,> 200 µg/mL
C/C(=C\c1ccc(O)cc1)C(=O)Nc1ccc(C(=O)N[C@@H](CC(N)=O)C(=O)Nc2ccc(C(=O)Nc3ccc(C(=O)Nc4ccc(C(=O)O)cc4)c(O)c3OC(C)C)cc2)cc1,,,DSM1116,,,0.25 µg/mL
N=C(N)c1ccccc1OCc1ccccc1COc1ccccc1C(=N)N,broth dilution,,BW25113,,,> 200 µg/mL
NC1CCCCc2c1[nH]c1ccc(Br)cc21 (stereo not drawn),broth dilution,,ATCC25922,,,16 µg/mL
COc1cc(Cc2cnc(N)nc2N)cc(OC)c1OC,,,,,,~0.2 µM
Cn1cc(NC(=O)C(CC(N)=O)NC(=O)c2ccc(NC(=O)c3ccc(C#N)cc3)cc2)cc1-c1nc2ccc(C(=O)Nc3ccc(C(=O)O)cc3)c(O)c2[nH]1 (stereo not drawn),,,DSM1116,,,> 64 µg/mL
CCCCCCC#Cc1cncc(-c2nnc(SCc3ccc([N+](=O)[O-])o3)n2C2CC2)c1,,,,,,≥ 20 µg/mL
